Data published in publication PMC5198968 (Cancer Science, 2016).

Test: Pharmacokinetics in plasma and urine
Assay type: in vivo, human
Conditions: for half-life: human, plasma, oral, t ½,ss, gMean (gCV%)
How it was run: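 Oral dosing twice daily, at 100, 150 or 200 mg depending on group. Blood was drawn predose and 1, 2, 3, 4, 6, 8, 10 and 24 h postdose on cycle 1 day 15, plus predose and 2 h postdose on cycle 2 days 1 and 15. Urine was collected over 24 h on cycle 1 day 15 and stored at −20°C or below. Analysis was by LC-MS/MS, with non-compartmental parameters, in treated patients with an evaluable PK end-point.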

[1] = dose-normalized AUC at steady state

SMILES: COC(=O)c1ccc2c(c1)NC(=O)/C2=C(\Nc1ccc(N(C)C(=O)CN2CCN(C)CC2)cc1)c1ccccc1 [nintedanib]
- Time at which plasma concentrations reached their maximum (after multiple oral dose administration at steady state): 3 to 4 h
- Correlation between nintedanib exposure (AUCτ,ss,norm) and AST or ALT levels (days 1–22 of cycle 1): no clear correlation
- Increase in AUCτ,ss,norm, Child–Pugh score 7 versus score 5 or 6 [1]: 37%
- Increase in AUCτ,ss,norm, group II versus group I [1]: 26%
- half-life (100 mg, Group II (moderate liver impairment), 100 mg b.i.d., n = 2, steady state): 2500 min
- half-life (150 mg, Group I (mild liver impairment), 150 mg b.i.d., n = 3, steady state): 1420 min
- half-life (150 mg, Group II (moderate liver impairment), 150 mg b.i.d., n = 3, steady state): 876 min
- half-life (200 mg, Group I (mild liver impairment), 200 mg b.i.d., n = 9, steady state): 996 min
- half-life (200 mg, Group II (moderate liver impairment), 200 mg b.i.d. (n = 7), steady state): 1060 min
- Administered dose recovered in the urine (over 24 hours after dosing at steady state): 0.49–0.66%
- AUCτ,ss of individual patients with high exposure (two patients in group I, 200 mg b.i.d. cohort): 5700 ng·h/mL
